Test results as given in ChEMBL document CHEMBL1641480, “Antioxidant activity of a new C-glycosylflavone from the leaves of Ficus microcarpa” (Bioorg Med Chem Lett, 2011).
The source made the active and inactive calls. The rule behind the calls is not given here.

How the values were obtained:
Format in all cases: functional
[1] = Antioxidant activity assessed as peroxyl radical scavenging activity at 1 to 2 uM by ORAC assay
In short: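 ORAC peroxyl-radical assay at 1.0 and 2.0 μM. Fluorescein is the radical target and 20 mM AAPH the generator. Fluorescence recorded every 2 min after AAPH, relative to the initial reading. Net area under the decay curve versus blank, expressed as μM Trolox equivalents against freshly prepared Trolox standard.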

[2] = Antioxidant activity assessed as copper ion radical scavenging activity at 2 uM
In short: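 Cu(II)-reducing test: compound in distilled water mixed 40:160 with 0.5 mM CuCl2 plus 0.75 mM neocuproine in 10 mM phosphate buffer, pH 7.4. Absorbance read at 454 nm for 1 h. Reduced Cu(I) concentration measured at 2 μM compound.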

[3] = Metal chelating activity of the compound at 1 to 2 uM
In short: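 Chelation: compound mixed 1:1 with CuSO4, then calcein added. Fluorescence read at excitation 485 nm and emission 535 nm, compared with calcein-only control. Tested at 1 and 2 μM; mean ± S.D.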

SMILES: Oc1cc(O)c2c(c1)O[C@H](c1ccc(O)c(O)c1)[C@@H](O)C2
- Activity [1]: Active
- Activity [2]: Active
- Activity [3]: inactive

SMILES: O=c1cc(-c2ccc(O[C@@H]3O[C@H](CO)[C@@H](O)[C@H](O)[C@H]3O)cc2)oc2cc(O)c([C@@H]3O[C@H](CO)[C@@H](O)[C@H](O)[C@H]3O)c(O)c12
- Activity [2]: inactive
- Activity [3]: inactive

SMILES: C[C@H](O)/C=C/[C@@]1(O)C(C)(C)C[C@H](O)C[C@@]1(C)O
- Activity [1]: inactive
- Activity [2]: inactive
- Activity [3]: inactive

SMILES: CC[C@H](CC[C@@H](C)[C@H]1CC[C@H]2[C@@H]3CC=C4C[C@@H](O[C@@H]5O[C@H](CO)[C@@H](O)[C@H](O)[C@H]5O)CC[C@]4(C)[C@H]3CC[C@]12C)C(C)C
- Activity [1]: inactive
- Activity [2]: inactive
- Activity [3]: inactive

SMILES: COc1cc(/C=C/CO)cc(OC)c1O[C@@H]1O[C@H](CO)[C@@H](O)[C@H](O)[C@H]1O
- Activity [1]: inactive
- Activity [2]: inactive
- Activity [3]: inactive

SMILES: O=c1cc(-c2ccc(O)c(O)c2)oc2cc(O)c([C@@H]3O[C@H](CO)[C@@H](O)[C@H](O)[C@H]3O)c(O)c12
- Activity [1]: Active
- Activity [2]: Active
- Activity [3]: inactive

SMILES: C[C@@H]1C[C@H](O)CC(C)(C)[C@@]1(O)CC[C@H](C)O[C@H]1O[C@@H](CO)[C@H](O)[C@@H](O)[C@@H]1O
- Activity [1]: inactive
- Activity [2]: inactive
- Activity [3]: inactive

SMILES: O=c1cc(-c2ccc(O)cc2)oc2cc(O)c([C@@H]3O[C@H](CO)[C@@H](O)[C@H](O)[C@H]3O)c(O)c12
- Activity [2]: inactive
- Activity [3]: inactive

SMILES: CCCCCCCCCCCCCCCCCC(=O)OC[C@H]1O[C@@H](O[C@H]2CC[C@@]3(C)C(=CC[C@H]4[C@@H]5CC[C@H]([C@H](C)CC[C@@H](CC)C(C)C)[C@@]5(C)CC[C@@H]43)C2)[C@H](O)[C@@H](O)[C@@H]1O
- Activity [1]: inactive
- Activity [2]: inactive
- Activity [3]: inactive

SMILES: O=c1cc(-c2ccc(O)cc2)oc2c([C@@H]3O[C@H](CO)[C@@H](O)[C@H](O)[C@H]3O[C@H]3OC[C@@](O)(CO)[C@@H]3O)c(O)cc(O)c12
- Activity [2]: inactive
- Activity [3]: inactive

SMILES: CC[C@H](CC[C@@H](C)[C@H]1CC[C@H]2[C@@H]3CC=C4C[C@@H](O)CC[C@]4(C)[C@H]3CC[C@]12C)C(C)C
- Activity [1]: inactive
- Activity [2]: inactive
- Activity [3]: inactive

SMILES: C[C@H](/C=C/[C@]1(O)C(C)(C)C[C@@H](O)C[C@]1(C)O)O[C@H]1O[C@@H](CO)[C@H](O)[C@@H](O)[C@@H]1O
- Activity [1]: inactive
- Activity [2]: inactive
- Activity [3]: inactive

SMILES: Oc1cc(O)c2c(c1)O[C@H](c1ccc(O)c(O)c1)[C@H](O)C2
- Activity [1]: Active
- Activity [2]: Active
- Activity [3]: inactive

SMILES: CC1=CC(=O)CC(C)(C)[C@H]1/C=C/[C@@H](C)O[C@@H]1O[C@H](CO[C@@H]2O[C@@H](CO)[C@H](O)[C@H]2O)[C@@H](O)[C@H](O)[C@H]1O
- Activity [1]: inactive
- Activity [2]: inactive
- Activity [3]: inactive
